Results from ChEMBL document CHEMBL2040760, “Synthesis and biological evaluation of novel (-)-Cercosporamide derivatives as potent selective PPARγ modulators” (Eur J Med Chem, 2012).
In brackets after ≈: the same amount, converted by molar mass. Activity calls are given as the source filed them. No cut-off for these calls is given here.

Tests used:
[1] = biological target: T1, Peroxisome proliferator-activated receptor gamma (Homo sapiens, UniProt P37231); assay: Modulation of full-length human pSG5-fused PPARgamma expressed in MG-63 cells co-expressing pGV-P2-PPRE after 24 hrs by luciferase reporter gene based transactivation assay; format: cell-based
T1 sequence (P37231 whole entry): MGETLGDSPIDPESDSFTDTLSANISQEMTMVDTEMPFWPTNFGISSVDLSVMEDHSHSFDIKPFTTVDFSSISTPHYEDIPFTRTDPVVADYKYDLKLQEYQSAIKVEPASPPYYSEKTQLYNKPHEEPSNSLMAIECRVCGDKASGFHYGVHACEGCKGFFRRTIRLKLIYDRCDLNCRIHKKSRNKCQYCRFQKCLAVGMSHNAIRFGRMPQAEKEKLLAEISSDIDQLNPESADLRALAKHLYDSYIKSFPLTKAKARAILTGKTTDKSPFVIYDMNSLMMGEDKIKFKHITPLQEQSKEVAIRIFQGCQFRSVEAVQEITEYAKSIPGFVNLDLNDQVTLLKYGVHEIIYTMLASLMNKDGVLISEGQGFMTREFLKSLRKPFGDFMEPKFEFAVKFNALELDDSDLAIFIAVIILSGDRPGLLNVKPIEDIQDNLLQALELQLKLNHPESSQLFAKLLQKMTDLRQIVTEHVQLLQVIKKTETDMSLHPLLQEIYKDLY
Method in brief: (§1)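 MG-63 cells transiently co-transfected (Lipofectamine, 4 h, serum- and antibiotic-free) with pSG5-hPPARγ and pGV-P2-PPRE luciferase reporter, replated at 40,000 cells/well. After 24 h and medium change, exposed to graded compound concentrations for 20 h. Luciferase luminescence read as the output.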

[2] = biological target: T2, Peroxisome proliferator-activated receptor gamma (Homo sapiens) (UniProt P37231); assay: Modulation of full-length human pSG5-fused PPARgamma expressed in MG-63 cells co-expressing pGV-P2-PPRE after 24 hrs by luciferase reporter gene based transactivation assay relative to 5-(4-{[6-(4-hydroxy-3,5-dimethylphenoxy)-1-methyl-1H-benzimidazol- 2-yl]methoxy}benzyl)-1,3-thiazolidine-2,4-dione; format: cell-based; method in brief: as §1
T2 sequence (whole entry): T1 sequence (P37231 whole entry)

[3] = test system: Rattus norvegicus; assay: Antidiabetic activity in po dosed Zucker diabetic fatty rat assessed as improvement in plasma lipids profiles administered qd for 12 days; format: functional, organism-based
Method in brief: (§2)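 Female ZDF rats, 5 weeks old on arrival, acclimatised over 1 week on MR-DBT chow with 10% lard. Randomised on Day -1 by BW, PG, insulin and blood indices. Once-daily oral gavage in 0.5% methylcellulose at 0.01–100 mg/kg for 12 days, n = 5. BW recorded daily. Tail-vein plasma taken Day 12 for glucose, TG, FFA and insulin kits. Dunnett vs vehicle.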

[4] = test system: Rattus norvegicus; assay: Antidiabetic activity in Zucker diabetic fatty rat assessed as reduction of free fatty acids level at >1 mg/kg, po qd for 12 days; format: functional, organism-based; method in brief: as §2
[5] = test system: Rattus norvegicus; assay: Toxicity in po dosed Wistar-Imamichi rat assessed as increase heart weight administered qd for 14 days; format: organism-based; settings: in vivo, 336 h
Method in brief: (§3)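 Female Wistar–Imamichi rats (7 weeks old, acclimatized >1 week on FR2 chow), randomized by BW; n = 5/group. Oral gavage once daily in 0.5% methylcellulose, 100 mg/kg or 30–300 mg/kg, Days 0–13. BW recorded daily. On Day 14, heart weighed after Evans blue dosing and aortic blood draw under ether. Dunnett's or unpaired two-tailed t-test vs vehicle.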

[6] = test system: Rattus norvegicus; assay: Toxicity in Zucker diabetic fatty rat assessed as increase in body weight at 0.1 mg/kg, po qd for 12 days; format: organism-based; set-up: dose 0.1 mg/kg, route oral; settings: in vivo, 288 h
Method in brief: (§4)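 Female ZDF rats (5 weeks old on arrival, acclimatized >1 week on MR-DBT diet with 10% lard) randomized on Day -1 by BW, plasma glucose, insulin, Hct, Hb, RBC, MCV; n = 5/group. Oral gavage once daily in 0.5% methylcellulose, 0.01–100 mg/kg, Days 0–11. BW recorded daily; tail-vein plasma on Day 12 for glucose, TG, insulin, FFA; Dunnett's test vs vehicle.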

[7] = test system: Rattus norvegicus; assay: Antidiabetic activity in Zucker diabetic fatty rat assessed as reduction of triglyceride level at 1 to 100 mg/kg, po qd for 12 days; format: functional, organism-based; method in brief: as §4
[8] = test system: Rattus norvegicus; assay: Toxicity in Wistar-Imamichi rat assessed as increase in body weight at 300 mg/kg, po qd for 14 days; format: organism-based; set-up: dose 300 mg/kg, route oral; settings: in vivo, 336 h; method in brief: as §3
[9] = test system: Rattus norvegicus; assay: Antidiabetic activity in Zucker diabetic fatty rat assessed as reduction of non-fasting plasma glucose level at >1 mg/kg, po qd for 12 days; format: functional; method in brief: as §2
[10] = Solubility of the compound in JP2 at pH 6.8; format: physicochemical; settings: JP2, pH 6.8
Method in brief: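 Solubility was measured in JP2 medium at pH 6.8.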

[11] = biological target: T1, Peroxisome proliferator-activated receptor gamma; assay: Modulation of human GAL4-fused PPARgamma LBD expressed in COS7 cells co-expressing pG5luc by luciferase reporter gene based transactivation assay; format: cell-based, COS-7
Method in brief: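 COS7 cells in DMEM with 10% FBS were transfected with pM-hPPARγ, pM-PPARα or pM-PPARδ (GAL4-LBD) plus pG5luc using Lipofectamine 2000, then reseeded and held about 24 h. Serial dilutions were added, with 0.1% DMSO as control, for about 24 h more. Read-out was luciferase luminescence. Mean ± S.E.M., n = 3.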

EC50 [1] [nM] | Emax [2] [%] | Compound | also measured
65 | 40 | COc1cc(O)c2c(c1C(=O)NCc1c(C)ccc3ccc(F)cc13)OC1=CC(O)=C(C(C)=O)C(=O)[C@]12C | –
27 | 28 | COc1cc(O)c2c(c1C(=O)NCc1c(C)ccc3cc(F)ccc13)OC1=CC(O)=C(C(C)=O)C(=O)[C@]12C | –
– | – | CN(CCOc1ccc(CC2SC(=O)NC2=O)cc1)c1ccccn1 (configuration not stated) [ROSIGLITAZONE] | Activity [3]: Dose-dependent effect; Activity [4]: Active; Activity [5]: Dose-dependent effect; Activity [6]: Toxic; Activity [7]: Active; Activity [8]: Non-toxic; Activity [9]: <200 mg/dL
170 | 59 | COc1cc(O)c2c(c1C(=O)NCc1c(C)ccc3c(Cl)cccc13)OC1=CC(O)=C(C(C)=O)C(=O)[C@]12C | –
4.9 | 44 | COc1cc(O)c2c(c1C(=O)NCc1c(C)ccc3ccc(Cl)cc13)OC1=CC(O)=C(C(C)=O)C(=O)[C@]12C | –
43 | 37 | CCCc1ccc2ccccc2c1CNC(=O)c1c(OC)cc(O)c2c1OC1=CC(O)=C(C(C)=O)C(=O)[C@]12C | –
59 | 22 | CCCCc1ccc2ccccc2c1CNC(=O)c1c(OC)cc(O)c2c1OC1=CC(O)=C(C(C)=O)C(=O)[C@]12C | –

Compound | EC50 [1] [nM] | Emax [2] [%] | also measured
CCc1cc(F)c2ccccc2c1CNC(=O)c1c(OC)cc(O)c2c1OC1=CC(O)=C(C(C)=O)C(=O)[C@]12C | 0.94 | – | solubility [10]: 23 µg/mL (≈ 43.3 µM); EC50 [11]: 12 nM
